From ChEMBL document CHEMBL3272163, “Synthesis and antiinflammatory activity of some 2-substituted 4- and 7-benzoxazoleacetic and alpha-methylacetic acids” (J Med Chem, 1977)
One block for each compound: values may come before it.

Experiments:
Rattus norvegicus [1] = assay: Antiinflammatory activity in rat assessed as carrageenan-induced foot edema at 2 x 100 mg/kg, po relative to control; assay type: functional
In short: (§1)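 Rats were given carrageenan-induced foot edema by the Winter et al. method, modified as described in the paper's ref 1. Compound was dosed orally twice (dose × 2). The read-out was percent reduction of swelling relative to untreated controls, with significance given as p values.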

[2] = Dissociation constant, pKa of the compound in 75% EtOH; assay type: physicochemical
In short: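 pKa was determined in 75% EtOH, and values are reported to ±0.025.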

[3] = Toxicity in po dosed mouse; assay type: organism-based; conditions: in vivo
In short: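 Approximate LD50 in mice after oral dosing, in mg/kg.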

[4] = Octanol-water partition coefficient, P of the compound
Rattus norvegicus [5] = assay: Antiinflammatory activity in rat assessed as carrageenan-induced foot edema at 2 x 50 mg/kg, po relative to control; assay type: functional; in short: as §1
Rattus norvegicus [6] = assay: Antiinflammatory activity in rat assessed as carrageenan-induced foot edema at 2 x 33 mg/kg, po relative to control; assay type: functional; in short: as §1

SMILES: O=C(O)Cc1cccc2oc(-c3ccccc3)nc12
Activity (Rattus norvegicus [1]): 28%
pKa [2]: 6.3
LD50 [3]: 400 mg/kg
P [4]: 1.03

SMILES: O=C(O)Cc1cccc2oc(-c3ccc(Cl)cc3)nc12
Activity (Rattus norvegicus [1]): 8%
pKa [2]: 6.1
LD50 [3]: 600 mg/kg
P [4]: 9.28

P [4]: 6.93
SMILES: CC(C(=O)O)c1cccc2oc(-c3ccccc3)nc12 (configuration not stated)
Activity (Rattus norvegicus [5]): 1%

SMILES: C/C(=C1/SC(=S)NC1=O)c1cccc2oc(-c3ccccc3)nc12
Activity (Rattus norvegicus [1]): 9%
LD50 [3]: > 1600 mg/kg

SMILES: CC(C(=O)O)c1cccc2nc(-c3ccccc3)oc12 (configuration not stated)
Activity (Rattus norvegicus [1]): 44%
Activity (Rattus norvegicus [5]): 26%
pKa [2]: 6.2
LD50 [3]: 1200 mg/kg
P [4]: 3.66

SMILES: CC(C(=O)O)c1cccc2nc(-c3ccc(Cl)cc3)oc12 (configuration not stated)
Activity (Rattus norvegicus [1]): 16%
pKa [2]: 6.25
LD50 [3]: 1200 mg/kg

SMILES: Cc1ccc(-c2nc3cccc(C(C)C(=O)O)c3o2)cc1 (configuration not stated)
Activity (Rattus norvegicus [1]): 10%
pKa [2]: 6.2
LD50 [3]: > 1600 mg/kg
P [4]: 8.94

SMILES: C[C@]12CCC(=O)C=C1CC[C@@H]1[C@@H]2[C@@H](O)C[C@@]2(C)[C@H]1CC[C@]2(O)C(=O)CO [HYDROCORTISONE]
Activity (Rattus norvegicus [5]): 33%

SMILES: CCCCC1C(=O)N(c2ccccc2)N(c2ccccc2)C1=O [PHENYLBUTAZONE]
Activity (Rattus norvegicus [5]): 59%
Activity (Rattus norvegicus [6]): 52%
